A selection: hits, their analogues and other compounds. The true share with any hit is near 3.7%.
NS3 helicase inh – inhibitors of Hepatitis C virus NS3 helicase; 290,000 compounds, 0.56% hits; inhibition, % at 10.9 µM; AID 1800; NS3 helicase DNA unwinding, Cy5 molecular beacon fluorescence;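 active = inhibition above the mean of all tested compounds plus 3 SD, set per campaign, cut at about 35% in these data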;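 note: 0% = DMSO wells and 100% = thioflavine S control wells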
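Control set: DMSO versus 110 µM thioflavine S; Material: NS3 helicase fragment of HCV; Measured by: Cy5 fluorescence at 0 and 60 min, beacon hairpin quenching; Read-out basis: percent inhibition from t60/t0 fluorescence ratio; Times: reaction time 60 min, 25 °C; Repeats: single replicate; Compound dosing: single dose, 10.9 µM nominal final, DMSO 0.8% final.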
rCAG RNA binder – r(CAG) repeat RNA binding; TO-PRO-1 dye displacement fluorescence; inhibition, % at 3 µM; 370,000 compounds, 1.3% hits; AID 651821;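 active = inhibition above the plate cutoff, the mean of all test compounds on that plate plus 3 SD, cut at about 35% in these data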;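 note: 0% = DMSO alone and 100% = 100 µM mitoxantrone as full dye displacement; higher means more dye released from RNA so lower well fluorescence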
core dimer inh – HCV core protein dimerization inhibition; inhibition, % at 5 µM; AID 1899; TR-FRET GST/Flag-core106 dimerization, 1536-well; 300,000 compounds, 0.33% hits;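 active = inhibition above the mean of all tested compounds plus 3 SD, set per screening campaign, cut at about 45% in these data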
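Assay system – GST-tagged and Flag-tagged HCV core protein residues 1-106 · Quantity – core106 proteins, GST 13.5 nM and Flag 17 nM · Benchmarks – unlabelled core106 and no-GST-core106 wells · Read-out basis – percent inhibition of core106 dimerization signal · Detection – time-resolved FRET, ex 340 nm, em 617 and 671 nm · Schedule – 4 h at 22.5 °C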
TAAR1 antagonist – human TAAR1 antagonism; Q96RJ0; CHO RD-HGA16 TAAR1, Fluo-8 calcium fluorescence, antagonist; inhibition, % at 3 µM; 360,000 compounds, 1.5% hits; AID 624466;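 active = inhibition above a per-plate cutoff, the mean inhibition of test compounds on that plate plus 3 SD, cut at about 49% in these data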;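 note: 0% = DMSO plus EC80 beta-PEA response and 100% = DMSO alone without agonist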
Target sequence (Q96RJ0 whole entry, looked up): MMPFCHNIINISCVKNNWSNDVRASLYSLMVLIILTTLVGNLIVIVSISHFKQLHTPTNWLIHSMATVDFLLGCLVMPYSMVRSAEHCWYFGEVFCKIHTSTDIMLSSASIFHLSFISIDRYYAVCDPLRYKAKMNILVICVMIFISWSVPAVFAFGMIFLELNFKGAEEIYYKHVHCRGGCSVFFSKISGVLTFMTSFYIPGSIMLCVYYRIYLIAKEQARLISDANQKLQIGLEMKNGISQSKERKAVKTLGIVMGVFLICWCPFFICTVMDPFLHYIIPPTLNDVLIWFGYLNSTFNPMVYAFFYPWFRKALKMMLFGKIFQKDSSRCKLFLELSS
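Test system – hTAAR1-expressing CHO RD-HGA16 cells, Gα16-coupled · Also added – β-PEA at EC80 concentration, post-compound challenge · Compound – 3 µM, single point · Incubation – dye loading 75 min at 37 °C, then 30 min room temperature · Measured by – Fluo-8 intracellular calcium dye fluorescence, real-time kinetic reads · Benchmarks – vehicle and agonist controls · Replicates – singlicate, one well per test compound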
TAAR1 agonist – agonists of human TAAR1. AID 624467. CHO RD-HGA16 TAAR1, Fluo-8 calcium fluorescence; vehicle wells 0%, saturating PEA agonist 100%. 360,000 compounds, 0.99% hits. activation, % at 3 µM;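 active = activation above the mean activation of all test compounds in the run plus 3 SD, cut at about 38% in these data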
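Benchmarks: low control DMSO, high control PEA (EC100); System: CHO RD-HGA16 cells carrying human TAAR1 plus Gα16; Detection: Fluo-8 fluorescence, 5 s baseline then 140 s kinetic read; Schedule: 17-24 h plating, Fluo-8 75 min 37 °C, 30 min RT; Read-out basis: % activation from peak over basal fluorescence ratio, DMSO-to-PEA scaled.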
TAAR1 ag confirm – confirmation of human TAAR1 agonists | AID 651783 | shares compounds with TAAR1 agonist | CHO RD-HGA16 TAAR1, Fluo-8 calcium fluorescence; scaled: DMSO 0%, maximal phenethylamine 100% | activation, % at 3 µM | 2,400 compounds, 82% hits;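 active = activation above a cutoff set at the run's mean compound activation plus 3 SD, cut at about 39% in these data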
Ga16 nonsel ag – counter-screen for TAAR1 agonists: nonselective agonists in parental cells | shares compounds with TAAR1 agonist | CHO-Ga16 parental, Fluo-8 calcium fluorescence; normalized to maximal ATP response, DMSO zero | activation, % at 3 µM | 2,400 compounds, 50% hits | AID 651787;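 active = activation above the run cutoff, the mean activation over all tested wells plus 3 SD, cut at about 12% in these data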;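 note: 0% = DMSO wells and 100% = maximal ATP response on the peak over basal ratio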
TAAR1 desens – counter-screen for human TAAR1 agonists: agonists that desensitize TAAR1; 2,400 compounds, 46% hits; inhibition, % at 3 µM; shares compounds with TAAR1 agonist; CHO RD-HGA16 hTAAR1, Fluo-8 calcium, beta-PEA response inhibition;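 active = inhibition above the run cutoff, the mean inhibition of all test compounds plus 3 SD, cut at about 49% in these data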;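 note: beta-PEA stimulus applied at its EC80; loss of beta-PEA calcium signal after compound pretreatment read as receptor desensitization; 0% = DMSO with beta-PEA at EC80 and 100% = DMSO alone without agonist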
Ga16 antag count – counter-screen for TAAR1 agonists: nonselective Ga16 antagonists; AID 651952; inhibition, % at 3 µM; shares compounds with TAAR1 agonist; 2,400 compounds, 39% hits; CHO-Ga16 ATP-induced calcium, Fluo-8 fluorescence;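 active = inhibition above the plate's mean compound inhibition plus 3 SD, computed per plate, cut at about 22% in these data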;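 note: 0% = EC80 ATP with DMSO and 100% = DMSO wells without ATP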
rCAG binder conf – r(CAG) RNA repeat binding, confirmation; inhibition, % at 3 µM; AID 652065; 4,300 compounds, 70% hits; TO-PRO-1 dye displacement fluorescence; shares compounds with rCAG RNA binder;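 active = inhibition above a per-plate cutoff, the mean inhibition of sample wells plus 3 SD, cut at about 35% in these data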;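 note: loss of TO-PRO-1 fluorescence as compound displaces dye from 1x1 AA loop RNA; 0% = DMSO only wells and 100% = 100 µM mitoxantrone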
dCAG dye counter – disrupts DNA CAG TO-PRO-1 complex, flagging rCAG hits; shares compounds with rCAG RNA binder; d(CAG) DNA oligo TO-PRO-1 dye displacement, fluorescence; inhibition, % at 3 µM; 4,300 compounds, 94% hits; AID 652068;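 active = inhibition above its plate's cutoff, the mean test-well inhibition plus 3 SD, cut at about 4.8% in these data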;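 note: 0% = DNA dye mix with DMSO and 100% = 100 µM mitoxantrone; hits displace the dye from DNA and so lower well fluorescence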
An asterisk follows results filed as active; · = no result given.

SMILES	NS3 helicase inh	rCAG RNA binder	core dimer inh	TAAR1 antagonist	TAAR1 agonist	TAAR1 ag confirm	Ga16 nonsel ag	TAAR1 desens	Ga16 antag count	rCAG binder conf	dCAG dye counter
CCCOc1ccc(C(=O)NNC(=S)NC(=O)c2ccccc2[N+](=O)[O-])cc1	35	36*	-1	26	79*	28	28*	16	27*	20	7.0*
CCCCc1cc(=O)oc2cc(C)cc(OCC(=O)N[C@@H](CSCc3ccccc3)C(=O)O)c12	15	39*	8	15	60*	84*	44*	28	14	47*	12*
COc1cccc(NC(=O)Nc2nc3ncccn3c2-c2ccc(C(F)(F)F)cc2)c1	·	1	·	·	·	·	·	·	·	·	·
COc1cccc(NC(=O)Nc2cccs2)c1	31	4	0	19	20	·	·	·	·	·	·
CCC(c1nnnn1Cc1ccco1)N1CCN(C(=O)c2ccco2)CC1 (stereo not drawn)	28	5	-1	10	7	·	·	·	·	·	·
CN1CC=C(c2ccc(C(F)(F)F)cc2)N(c2ccccc2)C1=O	·	4	·	·	·	·	·	·	·	·	·
C=CC[C@@H](CC(=O)N(CCO)Cc1ccccc1)C(=O)N[C@H](COC(=O)[C@@H](CC=C)CC(=O)OC(C)(C)C)c1ccccc1	·	-1	·	45	8	·	·	·	·	·	·
O=S(=O)(Nc1ccc(S(=O)(=O)Nc2cccc3ccccc23)cc1)c1ccccc1	-12	35*	-4	12	41*	40*	11	24	16	24	5.5*
Cc1ccc(C(=O)Nn2c(O)c(C=C3N=c4ccccc4=N3)sc2=S)cc1	5	58*	-3	35	54*	52*	3	59*	23*	40*	16*
NC(c1csc(NC(=O)Nc2cccc(Cl)c2)n1)c1ccccc1Cl (stereo not drawn)	·	41*	·	34	52*	66*	27*	64*	47*	50*	17*
COCCCNC(=O)Cn1nc(Cc2ccncc2)c2ccccc2c1=O	·	3	·	·	·	·	·	·	·	·	·
COC(=O)c1cc(S(=O)(=O)N2CCN(c3ccccc3Cl)CC2)cn1C	·	6	·	·	·	·	·	·	·	·	·
O=C(COc1cc2oc(=O)cc(-c3ccccc3)c2cc1Cl)NC(Cc1c[nH]c2ccc(O)cc12)C(=O)O (stereo not drawn)	6	42*	-4	-3	0	·	·	·	·	62*	24*
CN(CCNC(=O)c1cccc(N2CCCC2=O)c1)Cc1ccccc1	-4	-10	-4	20	4	·	·	·	·	·	·
CCN1C(=O)/C(=C/c2ccc(OCc3ccc(C(=O)O)cc3)c(Cl)c2)NC1=S	14	57*	-2	96*	100*	32	36*	76*	68*	51*	16*
CC(C)CCCCCCCCc1cccc(O)c1C(=O)O	·	89*	·	98*	130*	114*	89*	104*	92*	86*	52*
COc1ccc(-c2nn(-c3ccccc3)cc2C(=O)NC(=S)NNC(=O)c2ccncc2)cc1	6	56*	4	56*	101*	82*	74*	76*	70*	55*	20*
C#CCNC(=O)C[C@@H]1C(=O)N2CCCC3=C2[C@@]1(C(=O)OCC)CCC3	·	35*	·	·	·	·	·	·	·	0	-1
O=C(NC(C(=O)N/N=C/c1ccccc1)c1n[nH]c(=O)c2ccccc12)c1ccccc1 (stereo not drawn)	-5	2	6	5	7	·	·	·	·	·	·
Cc1cc(NS(=O)(=O)c2ccc(NC(=O)COc3ccc(Cl)cc3Cl)cc2)no1	23	55*	22	-6	-2	·	·	·	·	42*	12*
CCC(C(=O)Nc1ccccc1N1CCCC1)c1cccc(C)c1 (stereo not drawn)	·	1	·	·	·	·	·	·	·	·	·
CCOC(=O)C(CNc1ccc(O)cc1)NC(=O)c1ccccc1 (stereo not drawn)	·	15	·	16	1	·	·	·	·	·	·
COc1ccc(/C=C2\C(=O)ON=C2c2cccc([N+](=O)[O-])c2)cc1	16	41*	8	-3	3	·	·	·	·	20	6.0*
CCCOc1ccc(C(=O)NNC(=S)NC(=O)c2cccs2)cc1	34	41*	3	106*	159*	154*	124*	106*	91*	35*	11*
CCOC(=O)N[C@H](C(=O)N1CCC[C@H]1C(=O)NCc1ccccc1)C(C)C	·	2	·	6	0	·	·	·	·	·	·
SMILES	NS3 helicase inh	rCAG RNA binder	core dimer inh	TAAR1 antagonist	TAAR1 agonist	TAAR1 ag confirm	Ga16 nonsel ag	TAAR1 desens	Ga16 antag count	rCAG binder conf	dCAG dye counter
O=S(=O)(O)c1cccc(N=Nc2c(O)ccc3ccccc23)c1	17	38*	-9	-8	11	·	·	·	·	36*	9.7*
CCOc1cc(CC(=O)N[C@@H](CC(C)C)c2ccccc2N2CCCCC2)ccc1C(=O)O	2	47*	8	-55	-2	·	·	·	·	36*	9.8*
COC(=O)[C@]12C[C@H](CC(=O)NCC34CC5CC(CC(C5)C3)C4)C(=O)N(Cc3ccco3)C1=C[C@H](C(C)C)O[C@@H]2C1CC1	·	8	·	·	·	·	·	·	·	·	·
CCOC(=O)[C@@]12CN(C(=O)OC(C)(C)C)CC=C1N(Cc1ccc(OC)cc1)C(=O)[C@H]2CC(=O)N1CCN(C(=O)c2ccco2)CC1	·	1	·	·	·	·	·	·	·	·	·
CCCCCN1CCCCC(NC(=O)c2ccccc2C)C1=O (stereo not drawn)	·	2	·	·	·	·	·	·	·	·	·
O=[N+]([O-])c1cc(/C=N\Nc2nc(-c3ccccc3)cs2)ccc1O	10	66*	9	36	69*	44*	53*	37	29*	54*	23*
O=C(Cn1cnc2c(oc3ccccc32)c1=O)NCCc1ccccc1	-3	-3	6	·	·	·	2	·	1	·	·
Cc1nc2c(-c3ccccc3)c(C)nn2c(C)c1CCC(=O)NCc1ccco1	-3	1	-4	-7	-3	·	·	·	·	·	·

High-throughput results deposited in PubChem BioAssay by The Scripps Research Institute Molecular Screening Center.
